The IC50 is the point on the concentration scale where inhibition reaches its midpoint. For orientation: EC50 means the concentration giving half of the maximal effect.

Calls of active or inactive are those of the source. The rule behind the calls is not given here.

Experiment [1] deals with T1, Transient receptor potential cation channel subfamily V member 2 (Rattus norvegicus, UniProt Q9WUD2).
T1 sequence (Q9WUD2 whole entry): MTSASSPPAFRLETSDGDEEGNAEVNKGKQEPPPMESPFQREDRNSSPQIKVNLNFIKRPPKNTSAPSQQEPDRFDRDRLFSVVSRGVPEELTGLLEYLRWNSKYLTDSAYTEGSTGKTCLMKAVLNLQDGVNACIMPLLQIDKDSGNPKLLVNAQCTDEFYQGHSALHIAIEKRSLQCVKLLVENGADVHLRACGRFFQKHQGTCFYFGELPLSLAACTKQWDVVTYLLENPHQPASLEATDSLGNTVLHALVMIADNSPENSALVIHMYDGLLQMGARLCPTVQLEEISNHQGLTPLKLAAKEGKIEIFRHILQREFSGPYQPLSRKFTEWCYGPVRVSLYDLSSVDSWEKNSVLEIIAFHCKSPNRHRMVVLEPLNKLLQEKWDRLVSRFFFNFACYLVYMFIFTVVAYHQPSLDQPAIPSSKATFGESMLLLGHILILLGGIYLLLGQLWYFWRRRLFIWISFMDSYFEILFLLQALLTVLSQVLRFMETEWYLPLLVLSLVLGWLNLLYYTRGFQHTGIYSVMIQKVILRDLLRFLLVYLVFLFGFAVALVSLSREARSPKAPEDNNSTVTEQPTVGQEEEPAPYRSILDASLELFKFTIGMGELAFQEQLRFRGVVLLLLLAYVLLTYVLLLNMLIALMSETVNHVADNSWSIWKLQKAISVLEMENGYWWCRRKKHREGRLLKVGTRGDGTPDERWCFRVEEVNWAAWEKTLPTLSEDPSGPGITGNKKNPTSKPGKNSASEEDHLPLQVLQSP
Put plainly: Antagonist activity at recombinant rat TRPV2 expressed in HEK293 cells assessed as inhibition of LPC-induced Ca2+ levels preincubated for 5 mins followed by agonist addition by Fuo-4-AM based spectrofluorimetry. In kind it is cell-based. The method in brief:
(§1)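 HEK-293 cells heterologously expressing rat TRPV2, fluorometric intracellular Ca2+ assay. Cells are preincubated 5 min with varying test concentrations, then challenged with LPC (3 µM) or CBD (2 µM). Inhibition of the agonist-evoked [Ca2+]i rise gives IC50 (µM).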

The target of experiment [2] is T1, Transient receptor potential cation channel subfamily V member 2. Description: Antagonist activity at recombinant rat TRPV2 expressed in HEK293 cells assessed as inhibition of CBD-induced Ca2+ levels preincubated for 5 mins followed by agonist addition by Fuo-4-AM based spectrofluorimetry. In kind it is cell-based. The procedure, abridged:
as §1

In experiment [3] the target is T2, Transient receptor potential cation channel subfamily V member 2 (Rattus norvegicus) (UniProt Q9WUD2).
T2 sequence (whole entry): T1 sequence (Q9WUD2 whole entry)
Description: Non-competitive antagonist activity at recombinant rat TRPV2 expressed in HEK293 cells assessed as inhibition of LPC-induced Ca2+ levels preincubated for 5 mins followed by agonist addition by Fuo-4-AM dependent spectrofluorimetry based Schild analysis. In kind it is cell-based. The method in brief: (§2)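 Schild analysis in rat TRPV2-HEK-293 cells by fluorometric Ca2+ assay. Full LPC or CBD concentration–response curves are run at increasing antagonist concentrations. Each agonist concentration is expressed as percent of its effect at 2x10-4 M without antagonist.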

Experiment [4] deals with T2, Transient receptor potential cation channel subfamily V member 2 (Rattus norvegicus). Description: Non-competitive antagonist activity at recombinant rat TRPV2 expressed in HEK293 cells assessed as inhibition of CBD-induced Ca2+ levels preincubated for 5 mins followed by agonist addition by Fuo-4-AM dependent spectrofluorimetry based Schild analysis. In kind it is cell-based. The procedure, abridged:
as §2

For experiment [5], the target named is Transient receptor potential cation channel subfamily V member 1 (Homo sapiens, UniProt Q8NER1). Put plainly: Agonist activity at recombinant human TRPV1 expressed in HEK293 cells assessed as induction of Ca2+ levels by Fuo-4-AM based spectrofluorimetry.
Chain of Transient receptor potential cation channel subfamily V member 1 (Q8NER1 whole entry): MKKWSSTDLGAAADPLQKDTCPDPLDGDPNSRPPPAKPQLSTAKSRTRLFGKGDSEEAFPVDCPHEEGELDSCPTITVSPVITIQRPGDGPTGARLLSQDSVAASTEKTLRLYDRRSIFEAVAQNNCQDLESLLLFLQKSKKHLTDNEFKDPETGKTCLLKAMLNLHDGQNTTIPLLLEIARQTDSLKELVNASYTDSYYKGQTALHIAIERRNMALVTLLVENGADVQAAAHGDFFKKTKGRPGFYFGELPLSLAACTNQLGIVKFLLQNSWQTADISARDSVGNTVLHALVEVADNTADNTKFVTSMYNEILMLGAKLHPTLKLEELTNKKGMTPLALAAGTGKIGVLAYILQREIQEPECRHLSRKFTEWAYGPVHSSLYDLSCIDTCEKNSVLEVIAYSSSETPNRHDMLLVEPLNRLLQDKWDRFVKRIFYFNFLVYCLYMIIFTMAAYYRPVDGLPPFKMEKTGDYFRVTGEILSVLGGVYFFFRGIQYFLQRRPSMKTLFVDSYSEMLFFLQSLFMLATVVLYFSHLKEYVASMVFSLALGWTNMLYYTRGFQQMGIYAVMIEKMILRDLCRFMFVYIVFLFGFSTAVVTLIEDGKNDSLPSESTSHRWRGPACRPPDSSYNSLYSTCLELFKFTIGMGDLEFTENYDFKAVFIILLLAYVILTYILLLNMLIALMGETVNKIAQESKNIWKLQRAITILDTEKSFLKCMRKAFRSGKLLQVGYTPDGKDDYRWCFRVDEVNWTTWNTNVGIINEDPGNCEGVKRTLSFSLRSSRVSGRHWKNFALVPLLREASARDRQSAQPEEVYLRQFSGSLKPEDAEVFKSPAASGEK

`CCCCCC[C@@H](O)C/C=C\CCCCCCCCSCCC(=O)NCc1ccc(O)c(OC)c1`: the IC50 in experiment [1] was more than 10000 nM.
As for `CCCCCCCCCCCCCCCCCCCC(=O)NCc1ccc(O)c(OC)c1`, the IC50 in experiment [1] is 3100 nM; in experiment [2], more than 10000 nM.
Taken in the same sequence, the figures for `CCCCCCCC/C=C\CCCCCCCC(=O)N/N=C/c1ccc(O)c(OC)c1` were 120 nM and 3000 nM.
As for `CCCCCCCCCCCCCCCCCC(=O)NCc1ccc(O)c(OC)c1`, the IC50 in experiment [1] and in experiment [2] was more than 10000 nM in each case.
With `CCCCCCCCCCCCCCCC[Se]C[C@H](N)C(=O)NCc1ccc(O)c(OC)c1`, the IC50 in experiment [1] worked out at 1200 nM.
Same read-out and setting: then `CCCCCC[C@H](C/C=C\CCCCCCCCSCCC(=O)NCc1ccc(O)c(OC)c1)OC(=O)Cc1ccccc1`, with more than 10000 nM.
For the compound `CC/C=C\C/C=C\C/C=C\C/C=C\C/C=C\CCCC(=O)NCCO`, the concentration for half-maximal inhibition (IC50) was more than 10000 nM in experiment [1] and 2300 nM in experiment [2].
On the same counts, the results for `CCCCC/C=C\C/C=C\CCCCCCCCCCCC(=O)NCc1ccc(O)c(OC)c1` are 820 nM and 1800 nM.
Take `CCCCCCCCCCCCCCCCSC[C@H](N)C(=O)NCc1ccc(O)c(OC)c1`: the IC50 in experiment [1] was 1400 nM.
Regarding `CCCCCCCCCCCCCCCC(=O)N/N=C/c1ccc(O)c(OC)c1`, the half-inhibitory concentration (IC50) in experiment [1] was 280 nM; in experiment [2] it was 6000 nM.
With `CCCCCCCC/C=C\CCCCCCCC[Se]CCC(=O)NCc1ccc(O)c(OC)c1`, the IC50 in experiment [1] was determined as 1800 nM; in experiment [2] it was 3200 nM.
On the same counts, the results for `CCCCCCCCCCCCCCCC(=O)O` [PALMITIC ACID] are more than 10000 nM and more than 10000 nM.
Taken in the same sequence, the figures for `CCCCC/C=C\C/C=C\CCCCCCCCSCCC(=O)NCc1ccc(O)c(OC)c1` were 1400 nM and 2800 nM.
Regarding `CCCCCCCCCCCCCCCCCCCC(N)=O`, the half-inhibitory concentration (IC50) in experiment [1] and in experiment [2] was more than 10000 nM throughout.
On to `CCCCCCCCCCCCCCCC[Se]CCC(=O)NCc1ccc(O)c(OC)c1`, for which the IC50 in experiment [1] worked out at 4300 nM.
Regarding `CCCCCCCCCCCCCCCC(=O)NCCO` [PALMIDROL], the IC50 in experiment [1] and in experiment [2] was more than 10000 nM throughout.
For the compound `CCCCC/C=C\C/C=C\C/C=C\C/C=C\CCCC(=O)O` [ARACHIDONIC ACID], the IC50 in experiment [1] and in experiment [2] was more than 10000 nM each time.
As to `CCCCCCCC/C=C\CCCCCCCCCCCC(=O)O` [ERUCIC ACID], the IC50 in experiment [1] and in experiment [2] was more than 10000 nM each time.
In the case of `CCCCCCCCCCCCCCCCOC(=O)CSC[C@H](N)C(=O)NCc1ccc(O)c(OC)c1`, in experiment [1], the IC50 was 1400 nM.
For `CCCCCCC(=O)CC(O)CCCCCCCCC(=O)NCc1ccc(O)c(OC)c1` (configuration not stated), the half-maximal inhibitory concentration (IC50) in experiment [1] and in experiment [2] was more than 10000 nM throughout.
As to `CCCCCCCC/C=C\CCCCCCCC[Se]C[C@H](N)C(=O)NCc1ccc(O)c(OC)c1`, the half-inhibitory concentration (IC50) in experiment [1] worked out at 1700 nM; in experiment [2], 980 nM. Moreover, the inhibition result in experiment [3] and in experiment [4] was “Active” in each case.
Consider `CCCCCCCC/C=C\CCCCCCCCSCCC(=O)NCc1ccc(O)c(OC)c1`, for which, in experiment [1], the concentration for half-maximal inhibition (IC50) is 2500 nM.
As for `CCCCC/C=C\C/C=C\CCCCCCCC(N)=O`, the IC50 was 2200 nM in experiment [1] and 1200 nM in experiment [2].
Take `CCCCCCCCCCCCCCCCSCCC(=O)NCc1ccc(O)c(OC)c1`: the IC50 in experiment [1] worked out at 3800 nM.
In the case of `CCCCCC[C@@H](O)C/C=C\CCCCCCCC[Se]CCC(=O)NCc1ccc(O)c(OC)c1`, the IC50 is more than 10000 nM in experiment [1] and 1400 nM in experiment [2]. The inhibition result in experiment [4] is “Active”.
With `CCCCCCCCCCCCCCCCCCCC(=O)O` [ARACHIDIC ACID], the half-maximal inhibitory concentration (IC50) in experiment [1] and in experiment [2] was more than 10000 nM each time.
With `CCCCC/C=C\C/C=C\CCCCCCCC(=O)NCCO` [LINOLEOYLETHANOLAMIDE], the half-inhibitory concentration (IC50) in experiment [1] is 1400 nM; in experiment [2] it was 650 nM.
Turning to `CCCCCCCC/C=C\CCCCCCCC(N)=O` [OLEAMIDE], the 50% inhibitory concentration (IC50) in experiment [1] and in experiment [2] was 2100 nM each time.
For `CCCCCCCCCCCCCCCCCC(=O)NCCO` [N-(2-HYDROXYETHYL)STEARAMIDE], the half-inhibitory concentration (IC50) in experiment [1] and in experiment [2] was more than 10000 nM each time.
Regarding `CCCCC/C=C\C/C=C\C/C=C\C/C=C\CCCC(=O)NCCO` [ANANDAMIDE], the 50% inhibitory concentration (IC50) in experiment [1] was found to be 8600 nM; in experiment [2] it was 960 nM.
On the same counts, the results for `CCCCCCCCCCCCCCCC(=O)NCc1ccc(O)c(OC)c1` are more than 10000 nM and more than 10000 nM.
`CCCCCCCCCCCCCCCCOC(=O)CSCCC(=O)NCc1ccc(O)c(OC)c1`: the IC50 in experiment [1] is more than 10000 nM.
As to `CCCCCC/C=C\CCCCCCCC(=O)NCCO`, the IC50 in experiment [1] turned out to be 3500 nM; in experiment [2], 1700 nM.
Taken in the same sequence, the figures for `CC/C=C\C/C=C\C/C=C\C/C=C\C/C=C\C/C=C\CCC(=O)NCCO` were more than 10000 nM and 1630 nM.
Regarding `CCCCCCCC/C=C\CCCCCCCCSC[C@H](N)C(=O)NCc1ccc(O)c(OC)c1`, the IC50 in experiment [1] amounted to 1900 nM.
In the case of `CCCCCCC(=O)C/C=C/CCCCCCCC(=O)NCc1ccc(O)c(OC)c1`, the concentration for half-maximal inhibition (IC50) is more than 10000 nM in experiment [1] and 4400 nM in experiment [2].
On the same counts, the results for `CCCCC/C=C\C/C=C\CCCCCCCCCCCC(=O)O` are more than 10000 nM and more than 10000 nM.
`CCCCCCCCCCCCCCCCCCCC(=O)NCCO`: the 50% inhibitory concentration (IC50) in experiment [1] and in experiment [2] was more than 10000 nM in each case.
As for `CCCCCCCCCCCCCCCC(N)=O` [PALMITAMIDE], the IC50 in experiment [1] and in experiment [2] was more than 10000 nM in each case.
On to `CCCCCC[C@H](C/C=C\CCCCCCCC[Se]CCC(=O)NCc1ccc(O)c(OC)c1)OC(=O)Cc1ccccc1`, for which the half-inhibitory concentration (IC50) was more than 10000 nM in experiment [1] and 2300 nM in experiment [2].
Regarding `NCCOB(c1ccccc1)c1ccccc1`, the EC50 in experiment [5] amounted to 129000 nM.
As to `CCCCCCCC/C=C\CCCCCCCCCCCC(=O)NCc1ccc(O)c(OC)c1`, the half-maximal inhibitory concentration (IC50) was 490 nM in experiment [1] and 1500 nM in experiment [2].
Taken in the same sequence, the figures for `CCCCCCCC/C=C\CCCCCCCC(=O)NCCO` [OLEOYLETHANOLAMIDE] were 1800 nM and 5400 nM.
On the same counts, the results for `CCCCCCCCCCCCCCCCCC(N)=O` [OCTADECANOIC ACID AMIDE] are more than 10000 nM and more than 10000 nM.
On the same counts, the results for `CCCCCCCC/C=C\CCCCCCCC(=O)O` [OLEIC ACID] are more than 10000 nM and more than 10000 nM.
Consider `CCCCCC[C@@H](O)C/C=C/CCCCCCCC(=O)NCc1ccc(O)c(OC)c1`, for which the IC50 in experiment [1] was more than 10000 nM; in experiment [2] it was 7500 nM.
Turning to `CCCCCCCC/C=C\CCCCCCCCCCCC(=O)NCCO`, the results for the half-inhibitory concentration (IC50) in experiment [1] and in experiment [2] were 740 nM and more than 10000 nM, respectively. Besides, in experiment [3], the inhibition entry is “Active”.
In the case of `CCCCC/C=C\C/C=C\CCCCCCCC[Se]CCC(=O)NCc1ccc(O)c(OC)c1`, the values for the 50% inhibitory concentration (IC50) in experiment [1] and in experiment [2] were 1400 nM and 2300 nM, respectively.
In the case of `CCCCCCCC/C=C\CCCCCCCC(=O)NCc1ccc(O)c(OC)c1` [OLVANIL], the half-maximal inhibitory concentration (IC50) in experiment [1] turned out to be 160 nM; in experiment [2] it was 1700 nM. Moreover, the inhibition entry in experiment [3] and in experiment [4] was “Active” each time.
For `CCCCC/C=C\C/C=C\CCCCCCCC(=O)NCc1ccc(O)c(OC)c1`, the values for the IC50 in experiment [1] and in experiment [2] were 2600 nM and 2100 nM, respectively.
Taken in the same sequence, the figures for `CCCCCCCC/C=C\CCCCCCCCCCCC(N)=O` were 670 nM and 7100 nM.

The values above are taken from ChEMBL document CHEMBL4229558, “Elongation of the Hydrophobic Chain as a Molecular Switch: Discovery of Capsaicin Derivatives and Endogenous Lipids as Potent Transient Receptor Potential Vanilloid Channel 2 Antagonists” (J Med Chem, 2018).
